Conditions in all cases: stereoisomer not certain
One assay addresses T1, OR51I2 (Homo sapiens) (UniProt Q9H344).
T1 sequence (whole entry): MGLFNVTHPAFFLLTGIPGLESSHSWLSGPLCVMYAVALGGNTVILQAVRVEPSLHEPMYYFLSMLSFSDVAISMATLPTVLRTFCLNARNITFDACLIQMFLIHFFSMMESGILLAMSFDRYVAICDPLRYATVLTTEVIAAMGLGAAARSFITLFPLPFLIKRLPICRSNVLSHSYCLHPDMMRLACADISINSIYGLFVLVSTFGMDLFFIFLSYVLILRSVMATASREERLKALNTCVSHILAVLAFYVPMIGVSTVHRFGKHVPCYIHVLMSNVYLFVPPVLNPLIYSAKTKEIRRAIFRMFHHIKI
The essentials:
(§1)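 Each entry records the cell line, G-protein, co-transfected protein and tags used. Methods varied with the source, often transient luciferase assays in mammalian cell lines. A receptor–molecule pair is called responsive (active) if the original authors judged its signal statistically different from baseline and non-responsive (inactive) otherwise.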

The target in another assay is T2, OR51J1 (Homo sapiens) (UniProt Q9H342).
T2 sequence (whole entry): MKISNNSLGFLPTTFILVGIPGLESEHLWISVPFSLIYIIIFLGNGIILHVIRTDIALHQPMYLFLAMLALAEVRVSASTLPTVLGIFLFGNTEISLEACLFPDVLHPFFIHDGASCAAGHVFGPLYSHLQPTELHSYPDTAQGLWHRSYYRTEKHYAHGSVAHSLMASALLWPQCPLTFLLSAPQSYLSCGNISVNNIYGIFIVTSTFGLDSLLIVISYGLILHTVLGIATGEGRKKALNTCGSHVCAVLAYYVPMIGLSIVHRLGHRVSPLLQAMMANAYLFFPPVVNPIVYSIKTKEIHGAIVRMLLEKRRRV
In outline:
as §1

For the next assay, the target named is T3, OR51L1 (Homo sapiens) (UniProt Q8NGJ5).
T3 sequence (whole entry): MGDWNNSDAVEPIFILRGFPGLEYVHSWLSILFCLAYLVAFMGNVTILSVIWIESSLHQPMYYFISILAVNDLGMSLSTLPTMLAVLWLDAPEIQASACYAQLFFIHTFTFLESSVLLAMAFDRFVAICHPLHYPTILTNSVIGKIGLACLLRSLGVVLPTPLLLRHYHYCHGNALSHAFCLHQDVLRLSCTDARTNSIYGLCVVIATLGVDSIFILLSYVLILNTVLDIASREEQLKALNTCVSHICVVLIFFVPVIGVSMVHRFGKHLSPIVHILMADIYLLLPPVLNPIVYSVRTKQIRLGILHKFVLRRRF
The essentials:
as §1

The target of another assay is T4, OR51M1 (Homo sapiens) (UniProt Q9H341).
T4 sequence (whole entry): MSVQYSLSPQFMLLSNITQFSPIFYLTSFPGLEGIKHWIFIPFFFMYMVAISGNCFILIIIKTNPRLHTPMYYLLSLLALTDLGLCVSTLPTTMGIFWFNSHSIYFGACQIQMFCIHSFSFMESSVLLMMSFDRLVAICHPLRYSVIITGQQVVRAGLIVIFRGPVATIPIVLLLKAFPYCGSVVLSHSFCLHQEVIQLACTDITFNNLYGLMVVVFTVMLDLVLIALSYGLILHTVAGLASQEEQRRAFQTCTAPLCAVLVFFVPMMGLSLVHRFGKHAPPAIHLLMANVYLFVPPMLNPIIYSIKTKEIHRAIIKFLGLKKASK
In outline:
as §1

The target in a further assay is T5, OR51Q1 (Homo sapiens) (UniProt Q8NH59).
T5 sequence (whole entry): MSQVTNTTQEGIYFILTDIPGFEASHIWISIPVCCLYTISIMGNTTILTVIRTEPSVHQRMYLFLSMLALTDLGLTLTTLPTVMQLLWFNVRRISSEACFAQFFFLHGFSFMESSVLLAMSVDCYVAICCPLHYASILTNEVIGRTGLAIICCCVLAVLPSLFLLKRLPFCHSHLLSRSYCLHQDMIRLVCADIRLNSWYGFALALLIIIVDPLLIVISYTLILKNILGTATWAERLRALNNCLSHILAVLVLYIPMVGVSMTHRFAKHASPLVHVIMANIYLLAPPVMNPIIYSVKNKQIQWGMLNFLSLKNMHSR
In outline:
as §1

The target of a further assay is T6, OR51S1 (Homo sapiens) (UniProt Q8NGJ8).
T6 sequence (whole entry): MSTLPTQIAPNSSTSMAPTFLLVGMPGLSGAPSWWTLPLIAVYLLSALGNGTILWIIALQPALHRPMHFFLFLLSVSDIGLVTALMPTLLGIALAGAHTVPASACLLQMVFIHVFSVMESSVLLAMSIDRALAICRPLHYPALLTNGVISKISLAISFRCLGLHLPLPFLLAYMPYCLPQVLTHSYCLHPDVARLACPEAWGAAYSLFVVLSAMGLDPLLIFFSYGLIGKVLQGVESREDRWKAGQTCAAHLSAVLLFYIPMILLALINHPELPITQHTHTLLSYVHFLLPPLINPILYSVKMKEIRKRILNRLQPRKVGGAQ
The essentials: as §1

The next assay concerns the target T7, OR51V1 (Homo sapiens) (UniProt Q9H2C8).
T7 sequence (whole entry): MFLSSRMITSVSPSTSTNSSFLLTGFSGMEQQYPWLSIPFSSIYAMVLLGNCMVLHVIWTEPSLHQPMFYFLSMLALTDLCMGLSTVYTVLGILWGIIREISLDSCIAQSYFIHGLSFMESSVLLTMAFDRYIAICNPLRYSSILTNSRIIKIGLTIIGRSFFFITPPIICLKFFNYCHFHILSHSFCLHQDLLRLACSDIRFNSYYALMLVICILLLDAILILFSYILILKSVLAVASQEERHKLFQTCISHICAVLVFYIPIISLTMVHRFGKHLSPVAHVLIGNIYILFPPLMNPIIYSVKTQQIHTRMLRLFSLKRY
The essentials: as §1

For another assay, the target named is T8, OR52A1 (Homo sapiens) (UniProt Q9UKL2).
T8 sequence (whole entry): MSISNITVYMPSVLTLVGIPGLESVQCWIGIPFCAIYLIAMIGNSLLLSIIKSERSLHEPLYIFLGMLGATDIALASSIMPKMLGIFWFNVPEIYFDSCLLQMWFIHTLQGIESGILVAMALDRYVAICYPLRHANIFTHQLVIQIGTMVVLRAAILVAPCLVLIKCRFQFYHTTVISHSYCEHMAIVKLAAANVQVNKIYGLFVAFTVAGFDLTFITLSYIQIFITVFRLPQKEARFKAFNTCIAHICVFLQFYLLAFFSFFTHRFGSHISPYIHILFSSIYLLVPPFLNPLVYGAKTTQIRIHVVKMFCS
The essentials: as §1

In the next assay the target is T9, OR51T1 (Homo sapiens) (UniProt Q8NGJ9).
T9 sequence (whole entry): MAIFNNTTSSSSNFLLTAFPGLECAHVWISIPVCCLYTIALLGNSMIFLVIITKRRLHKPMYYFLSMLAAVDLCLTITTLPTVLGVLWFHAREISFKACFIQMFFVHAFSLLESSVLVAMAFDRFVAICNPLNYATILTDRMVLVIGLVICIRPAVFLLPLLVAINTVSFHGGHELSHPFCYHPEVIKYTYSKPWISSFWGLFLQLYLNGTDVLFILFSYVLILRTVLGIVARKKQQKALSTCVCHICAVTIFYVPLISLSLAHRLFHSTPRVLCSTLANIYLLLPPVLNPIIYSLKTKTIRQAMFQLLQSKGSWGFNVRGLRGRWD
The essentials: as §1

Another assay has as its target T10, OR52A4P (Homo sapiens) (UniProt A6NMU1).
T10 sequence (whole entry): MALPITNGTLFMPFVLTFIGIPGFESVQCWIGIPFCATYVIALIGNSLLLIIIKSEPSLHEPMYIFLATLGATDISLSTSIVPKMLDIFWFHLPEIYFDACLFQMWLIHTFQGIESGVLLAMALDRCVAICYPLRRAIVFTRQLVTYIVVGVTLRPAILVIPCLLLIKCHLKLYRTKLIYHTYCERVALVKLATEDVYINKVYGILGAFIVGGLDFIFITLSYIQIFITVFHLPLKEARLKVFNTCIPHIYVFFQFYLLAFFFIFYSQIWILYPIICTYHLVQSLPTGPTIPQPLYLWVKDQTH
In outline: as §1

The structures appear in SMILES notation.

Take `CC1=C(O)C(=O)OC1C` (stereo not drawn): the “odorant receptor agonist call” value in the assay with OR51I2 (Homo sapiens), in the assay with OR51J1 (Homo sapiens), with OR51L1 (Homo sapiens), in the assay with OR51M1 (Homo sapiens), with OR51Q1 (Homo sapiens) and with OR51S1 (Homo sapiens) was “inactive” each time. Moreover, the “odorant receptor agonist call” value with OR51V1 (Homo sapiens) and with OR52A1 (Homo sapiens) was “inactive” throughout.

With `C=CCOC(=O)CCCCCC`, in the assay with OR51L1 (Homo sapiens), the “odorant receptor agonist call” value is “inactive”.

For `CCCCC(S)C(C)CO` (stereo not drawn), the “odorant receptor agonist call” value with OR51I2 (Homo sapiens), with OR51J1 (Homo sapiens), with OR51L1 (Homo sapiens), with OR51M1 (Homo sapiens), with OR51Q1 (Homo sapiens) and with OR51S1 (Homo sapiens) was “inactive” each time. The “odorant receptor agonist call” value with OR51V1 (Homo sapiens), with OR52A1 (Homo sapiens) and with OR52A4P (Homo sapiens) was “inactive” in each case. Besides, in the assay with OR51T1 (Homo sapiens), the “odorant receptor agonist call” value was “active”.

On to `CCCCCCCO`, for which the “odorant receptor agonist call” value with OR51L1 (Homo sapiens) is “inactive”.

In the case of `CCCCCC1=C(C)CCC1=O`, the “odorant receptor agonist call” value with OR51L1 (Homo sapiens) was “inactive”.

Regarding `C=C(C)C1CCC(C)C(=O)C1` (stereo not drawn), the “odorant receptor agonist call” value with OR51L1 (Homo sapiens) is “inactive”.

Turning to `CCCCCCCC(C)=O`, in the assay with OR51L1 (Homo sapiens), the “odorant receptor agonist call” value was “inactive”.

Regarding `CCCC(=O)C(C)=O`, the “odorant receptor agonist call” value in the assay with OR51L1 (Homo sapiens) is “inactive”.

`CCCCCC(=O)CC`: the “odorant receptor agonist call” value with OR51L1 (Homo sapiens) is “inactive”.

With `CCC(=O)C(=O)CC`, in the assay with OR51L1 (Homo sapiens), the “odorant receptor agonist call” value was “inactive”.

For the compound `CCCCCCCCS`, the “odorant receptor agonist call” value with OR51L1 (Homo sapiens) was “inactive”.

For `COc1cc(C(=O)O)ccc1O`, the “odorant receptor agonist call” value in the assay with OR51L1 (Homo sapiens) was “inactive”.

`CCCCC(C)=O`: the “odorant receptor agonist call” value with OR51L1 (Homo sapiens) is “inactive”.

On to `CCCCCOC(=O)CCCCC`, for which, in the assay with OR51L1 (Homo sapiens), the “odorant receptor agonist call” value was “inactive”.

As for `CCCCCCO`, in the assay with OR51L1 (Homo sapiens), the “odorant receptor agonist call” value was “inactive”.

Regarding `CCCCOC=O`, in the assay with OR51L1 (Homo sapiens), the “odorant receptor agonist call” value is “inactive”.

As for `CC12CCC(CC1=O)C2(C)C` (stereo not drawn), the “odorant receptor agonist call” value in the assay with OR51L1 (Homo sapiens) is “inactive”.

Regarding `CCC(C(=O)O)c1ccccc1` (stereo not drawn), the “odorant receptor agonist call” value in the assay with OR51L1 (Homo sapiens) was “inactive”.

Consider `CCCCCCCCC(=O)O`, for which the “odorant receptor agonist call” value with OR51L1 (Homo sapiens) and with OR52A1 (Homo sapiens) was “inactive” in each case.

For `CCCCCCCC(=O)[O-].[H+]`, in the assay with OR51L1 (Homo sapiens), the “odorant receptor agonist call” value was “inactive”.

Turning to `CCCCCC=O`, in the assay with OR51L1 (Homo sapiens), the “odorant receptor agonist call” value is “inactive”.

Regarding `CC(=O)OCc1ccccc1`, in the assay with OR51L1 (Homo sapiens), the “odorant receptor agonist call” value was “inactive”.

In the case of `CCCCCO`, in the assay with OR51L1 (Homo sapiens), the “odorant receptor agonist call” value is “inactive”.

As to `CCCCCCCCCC(=O)[O-].[H+]`, in the assay with OR51L1 (Homo sapiens), the “odorant receptor agonist call” value is “inactive”.

As for `CCCCOC(=O)C(C)OC(=O)CCC` (stereo not drawn), the “odorant receptor agonist call” value in the assay with OR51L1 (Homo sapiens) was “inactive”.

Regarding `CC(C)=CCCC(C)CCO` (stereo not drawn), the “odorant receptor agonist call” value in the assay with OR51L1 (Homo sapiens) was “inactive”.

Regarding `CC(=O)OCC=C(C)C`, the “odorant receptor agonist call” value with OR51L1 (Homo sapiens) is “inactive”.

In the case of `CCCCCCCCCCO`, in the assay with OR51L1 (Homo sapiens), the “odorant receptor agonist call” value was “inactive”.

In the case of `CC(C)=CCCC(C)=CCO`, the “odorant receptor agonist call” value with OR51L1 (Homo sapiens) was “inactive”.

As to `O=C1CCOc2ccccc21`, the “odorant receptor agonist call” value with OR51L1 (Homo sapiens) is “inactive”.

Take `CCOC(=O)C(C)C`: the “odorant receptor agonist call” value in the assay with OR51L1 (Homo sapiens) was “inactive”.

Turning to `CCC(=O)O`, the “odorant receptor agonist call” value in the assay with OR51L1 (Homo sapiens) was “inactive”.

On to `CCCC(C)=O`, for which the “odorant receptor agonist call” value with OR51L1 (Homo sapiens) was “inactive”.

Take `CCCCC(=O)CC`: the “odorant receptor agonist call” value in the assay with OR51L1 (Homo sapiens) was “inactive”.

On to `CCCCC(=O)O`, for which, in the assay with OR51L1 (Homo sapiens), the “odorant receptor agonist call” value is “inactive”.

On to `CC(=O)Oc1ccccc1`, for which the “odorant receptor agonist call” value with OR51L1 (Homo sapiens) was “inactive”.

These data come from the M2OR odorant receptor database.
